Screens (PubChem BioAssay)
MEKK2 WT-MEK5: raises or lowers MEK5 binding to wildtype human MEKK2 PB1 domain | Q9Y2U5 | bead flow cytometry, Alexa488-MEK5 binding to MEKK2 WT; actives lie on both sides | binding response (% of control), % at 10 µM | hit rate 1.1% among 290,000 | AID 1531; in the data active = binding response below about 67% or above about 130%
MEKK3 PB1 HTS: modulators (inhibitors or enhancers) of MEK5 binding to human MEKK3 PB1 domain. Q99759. hit rate 1.4% among 290,000. bead-based flow cytometry, Alexa488-MEK5 binding to MEKK3; actives lie on both sides; 0 = blocked by unlabeled MEK5, 100 = vehicle. binding response (% of control), % at 10 µM. AID 1529;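 active = binding response more than 3 SD above or below the average of its plate-row segment, actives on both sides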;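 note: Alexa488 bead fluorescence after subtracting the streptavidin-only scavenger bead signal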
Target sequence (Q99759 whole entry, looked up, the tested form may be a part): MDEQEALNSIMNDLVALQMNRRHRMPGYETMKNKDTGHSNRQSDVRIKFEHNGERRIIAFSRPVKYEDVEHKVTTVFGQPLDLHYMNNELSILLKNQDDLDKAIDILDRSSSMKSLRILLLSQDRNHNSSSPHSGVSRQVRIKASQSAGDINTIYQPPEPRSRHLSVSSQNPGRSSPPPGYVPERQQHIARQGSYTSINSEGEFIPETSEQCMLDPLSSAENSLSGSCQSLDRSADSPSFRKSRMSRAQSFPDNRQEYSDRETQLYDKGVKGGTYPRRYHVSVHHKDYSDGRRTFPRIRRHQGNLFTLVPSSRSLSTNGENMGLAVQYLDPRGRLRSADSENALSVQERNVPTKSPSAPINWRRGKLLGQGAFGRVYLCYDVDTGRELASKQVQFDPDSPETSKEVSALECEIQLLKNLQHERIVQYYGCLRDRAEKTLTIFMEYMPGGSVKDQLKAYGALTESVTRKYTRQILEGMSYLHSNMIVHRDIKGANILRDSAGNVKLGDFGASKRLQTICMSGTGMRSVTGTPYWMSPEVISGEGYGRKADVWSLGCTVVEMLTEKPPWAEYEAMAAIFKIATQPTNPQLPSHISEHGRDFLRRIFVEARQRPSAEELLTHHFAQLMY
MEKK2 mut-MEK5: signal of MEK5 binding to mutant human MEKK2 PB1 domain; bead flow cytometry, Alexa488-MEK5 binding to MEKK2 mutant; percent response, % at 10 µM; hit rate 0.35% among 290,000; AID 1530; in the data active = percent response above about 24%, passing the limit was not always enough
Arrestin-AP2 inh: inhibitors of human beta-arrestin and AP2 interaction; inhibition, % at 10 µM; hit rate 0.31% among 340,000; AID 504490; FITC-arrestin peptide / GST-AP2 beads, flow cytometry; AP2 beta2 appendage carries R879A mutation;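 active = inhibition above a set limit, near 3 SD of compounds lacking own fluorescence, cut at about 54% in these data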;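 note: plate controls were DMSO wells for no effect and 5 µM unlabelled arrestin peptide for full effect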
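system = GST-tagged AP2 beta2-adaptin appendage (R879A) on 4 µm glutathione beads | reagent = FITC-labelled arrestin peptide probe, 50 nM final | schedule = compound with beads 12 min RT, then probe 1 h RT | signal = HyperCyt-sampled flow cytometry, FL1 channel, ex 488/em 535 nm | read-out = percent response from loss of bead-bound FITC fluorescence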
MEKK2wt confirm: raises or lowers MEK5 binding to wildtype human MEKK2, retest; binding response (% of control), % at 10 µM; AID 1892; bead flow cytometry, Alexa488-MEK5 binding to MEKK2 WT; actives lie on both sides; hit rate 2.4% among 5,900; shares compounds with MEKK3 PB1 HTS; in the data active = binding response below about 16% or above about 210%; inactive = in between
MEKK2mut confirm: signal of MEK5 binding to mutant human MEKK2, retest; bead flow cytometry, Alexa488-MEK5 binding to MEKK2 mutant; hit rate 2% among 5,900; percent response, % at 10 µM; shares compounds with MEKK3 PB1 HTS; in the data active = percent response mostly above about 71%, no sharp cut-off; inactive = mostly below about 38%;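 note: higher means compound restores mutant binding toward wildtype level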
MEKK3 confirm: MEKK3-MEK5 PB1 inhibition, single concentration confirmation; bead flow cytometry, Alexa488-MEK5 binding to MEKK3; stronger effect = lower value; shares compounds with MEKK3 PB1 HTS; hit rate 1.8% among 5,900; binding response (% of control), % at 10 µM;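 active = binding response below 72% of control, or above a set upper limit, though filed actives all read lower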;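 note: 100% = DMSO only wells and 0% = binding blocked by excess unlabeled MEK5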
* hit, by the source's call; . = no result given; [ ] = another dose, or the depositor's remark. The list is not random: actives were taken first. Their share in the collection is about 2.3%.

SMILES	MEKK2 WT-MEK5	MEKK3 PB1 HTS	MEKK2 mut-MEK5	Arrestin-AP2 inh	MEKK2wt confirm	MEKK2mut confirm	MEKK3 confirm
O=C(NCc1nnc2c(C(F)(F)F)cc(Cl)cn12)C1CCCC1	104	101	5	-1	.	.	.
C[C@H](CO)N1C[C@H](C)[C@@H](CN(C)C(=O)Nc2ccccc2)Oc2ccc(NC(=O)CCC(F)(F)F)cc2C1=O	.	.	.	1	.	.	.
CC12CCC(C(=O)NC3CCCC3)(CC1=O)C2(C)C (stereo not given)	111	107	5	0	.	.	.
CN(Cc1ccccc1)S(=O)(=O)c1ccc2c(c1)n(C)c(=O)n2C	1.0*[inhibitor]	2.0*[inhibitor]	-41	5	101	5	103
COc1ccc(NS(=O)(=O)c2cc(C(=O)N3CCN(C(C)=O)CC3)ccc2Cl)cc1	77	71*[inhibitor]	-2	4	102	4	104
COc1ccc(C(=O)N(CC2CCCO2)C(C(=O)NC2CCCC2)c2ccc(Cl)cc2)cc1OC (stereo not given)	99	103	1	-8	.	.	.
Cc1ccc(C(C)n2cc(C(=O)NCc3ccncc3)nn2)cc1 (stereo not given)	0.0*[inhibitor]	1.0*[inhibitor]	-9	10	101	-4	104
Cc1cc(C(=O)N/N=C/c2cc(N=Nc3ccccc3)ccc2O)n[nH]1	66	38*[inhibitor]	-4	9	79	-16	86
Clc1ccccc1Cc1noc(CN2CCCCC2CCc2ccccn2)n1 (stereo not given)	99	98	7	-1	.	.	.
Nn1c(SCC(=O)Nc2ccc(N3CCOCC3)cc2)nnc1-c1cccc(F)c1	.	.	.	-5	.	.	.
CC(C)NC(=O)c1sc2nc(-c3cccs3)cc(-c3cccs3)c2c1N	83	99	-11	.	.	.	.
CN(C)S(=O)(=O)c1cccc(NC(=O)COC(=O)/C=C/c2ccc([N+](=O)[O-])cc2)c1	94	90	-3	-27	.	.	.
Cc1ccc(OCCC(=O)Nc2ccc(F)c(Cl)c2)cc1	223*	117	31	2	103	14	102
CCN(CC(=O)NC(C)C)C(=O)Cc1ccc(C)c(C)c1	103	107	-4	7	.	.	.
COc1cccc2[nH]c3c(N4CCC(C)CC4)ncnc3c12	104	90	-7	-2	.	.	.
COc1ccc(Cl)cc1NC(=O)COC(C)=O	95	102	-6	-14	.	.	.
CO[C@H]1CC[C@@]2(C)[C@@H](CC[C@@H]3[C@@H]2CC[C@@]2(C)[C@H]3C[C@H](C(=O)N[C@@H](CCCN=C(N)N)C(=O)NCC(=O)N[C@@H](CC(=O)O)C(N)=O)O[C@]23CCCO3)C1	.	.	.	28	.	.	.
COc1ccc(NC(=O)CNc2ccccc2C(C)=O)cc1S(=O)(=O)N1CCOCC1	.	.	.	-14	.	.	.
NC1=NC(=O)/C(=C/C=C/c2cccs2)S1	.	.	.	15	.	.	.
C/C=C/c1ccc(OCCCCN(C)Cc2ccccc2)c(OC)c1	139*	107	7	3	120	9	100
O=[N+]([O-])c1ccc(N2CCNCC2)cc1Sc1nc2ccccc2[nH]1	144*	104	19	-4	107	-1	102
CCCCN1C[C@H](COC(=O)CCC)Oc2cccc(F)c2S1(=O)=O	.	.	.	-8	.	.	.
CCOC(=O)c1ccccc1-n1c(C)cc(C2N=C(N)Nc3nc4ccccc4n32)c1C (stereo not given)	146*	113	29	9	153	29	106
Cc1ccc(S(=O)(=O)N2CCN(CC(=O)N/N=C\C(Cl)=C\c3ccccc3)CC2)cc1	106	137*	0	.	96	-5	99
CCN(CC)C(=O)C(=O)Nc1ccc(F)c(Cl)c1	88	75*[inhibitor]	-7	10	103	-1	102
CC1(C)CC(CC(=O)Nc2ccccc2[N+](=O)[O-])C(=O)O1 (stereo not given)	109	147*	0	19	108	2	104
CCCCN(CCCC)S(=O)(=O)c1ccc(NC(=O)Cc2cccs2)cc1	143*	112	15	7	104	-8	104
Cc1ccc2[nH]c(=O)c(CN(Cc3cccs3)C(=S)NCC3CCCO3)cc2c1 (stereo not given)	99	138*	0	-23	104	4	107
